Laboratory results: publication PMC4739781 (Journal of materials chemistry. B, Materials for biology …, 2015)
Where two headings read alike, the source gives them in different places.

Experiments:
[1] = Ru complex release from PEG-ASP CNAs by dialysis under sink conditions; assay type: physicochemical; settings: for Release (%) in the primary phase: two-phase fit
How it was run: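 Triplicate dialysis under sink conditions. Loaded CNAs at 100 μg/mL complex in diH2O, either irradiated 3 hrs (200 W, λ>400 nm, 120 J/cm²) or kept dark, in 10,000 MWCO cassettes. Dialysed at 37 °C in the dark against 5 L PBS or 10 mM phosphate buffer without NaCl (pH 6.0 or 7.4). Free complex served as control. Cassette contents were sampled over 0–48 hrs and read by MLCT-peak absorbance. Data were fitted by one-phase exponential regression, or two-phase where that fit better.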

A549 cells = assay: A549 cytotoxicity with exposure limited to 8 hrs, wash, then irradiation; assay type: cell-based, human; settings: irradiation λ>400 nm, 72 hrs
How it was run: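 Free or CNA-entrapped complex was incubated with A549 cells for 8 hrs. Extracellular compound was washed off with fresh media. Cells were irradiated (λ>400 nm), incubated 72 hrs, and viability was read as in the standard assay: 73.3 μM resazurin for 4 hrs, fluorescence ex 560/em 590 nm.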

[2] = air-equilibrated D2O at room temperature; cited from earlier work
[3] = Ru complex loading in PEG-ASP CNAs by UV/Vis absorption at MLCT peak; assay type: physicochemical; settings: maximum theoretical loading 25 wt %
How it was run: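 PEG-ASP(Na⁺) CNAs and Ru complex (theoretical maximum loading 25%) were dissolved in anhydrous DMSO and incubated overnight at room temperature, protected from light. Unbound complex was removed by dialysis (6,000–8,000 MWCO) against diH2O, changed twice daily for 3 days. The product was lyophilized. Loading was quantified by UV/Vis absorbance at each complex's MLCT peak.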

[4] = Ru complex photoactivation; assay type: physicochemical; settings: after 30 min irradiation (200 W, λ>400 nm)
How it was run: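 Free or CNA-loaded complex in PBS, in a 1 cm quartz cuvette 18 in from a 200 W projector with λ>400 nm cutoff filter. UV/Vis absorbance change was recorded over irradiation time. Photoactivation t1/2 (time for half the spectral change) was obtained by non-linear exponential regression.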

[5] = system: A549 human lung adenocarcinoma cells; assay: A549 cell cytotoxicity in the dark and after irradiation; assay type: cell-based; settings: for Phototoxicity Index, PI: ratio of the dark and light A549 EC50 values
How it was run: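 A549 cells kept in DMEM with 10% FBS and 1% pen-strep at 37 °C, 5% CO2, below 70% confluence. Seeded at 1,500 cells/well in opti-MEM with 1% serum supreme and 1% pen-strep, then held 6 hrs. Free or CNA-loaded complex was added (0–300 μM or 0–20 μM) in the dark for 18 h. Cells were then irradiated (410 W projector, λ>400 nm filter, 30 sec pulses with 30 sec gaps, 5 min total) or kept dark, and held 72 hrs. Resazurin 73.3 μM for 4 hrs; fluorescence ex 560/em 590 nm; triplicate. PI is dark EC50 over light EC50.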

pUC19 plasmid DNA = assay: DNA agarose gel electrophoresis; assay type: biochemical
[6] = log P by shake flask method; assay type: physicochemical; settings: Dark (protected from light)
How it was run: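 Shake flask method in triplicate, using n-octanol and diH2O mutually pre-saturated (4:1 mixtures, 24 hrs). Protected from light, complex at 200 μM (100 μM for the less water-soluble one) in diH2O was mixed 1:1 with n-octanol (1 mL total). Samples were shaken 10 min and centrifuged at 17,000 × g for 30 sec. Both phases were read by absorbance at the MLCT peak. Photoactivated samples were first irradiated 30 min (20 J/cm², λ>400 nm filter).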

[7] = read-out: EC50 Dark, A549, protected from light, 72 hrs
[8] = read-out: EC50 Light, A549, 5 min light irradiation (λ>400 nm), 72 hrs

[Cl-].[Cl-].[Ru+2].c1ccc(-c2ccnc3c2ccc2c(-c4ccccc4)ccnc23)cc1.c1ccc(-c2ccnc3c2ccc2c(-c4ccccc4)ccnc23)cc1.c1ccc(-c2ccnc3c2ccc2c(-c4ccccc4)ccnc23)cc1 [compound 3, [Ru(dip)3]Cl2]
Release (%) from PEG-ASP CNAs ([1]; Dark, PBS (100 mM NaCl), pH 7.4, 37 °C): 37.0% | Release (%) from PEG-ASP CNAs (total) ([1]; Dark, phosphate buffer 0 mM NaCl, pH 6.0, 37 °C): 46.4% | Release (%) in the primary phase ([1]; Dark, phosphate buffer 0 mM NaCl, pH 6.0): 45.0% | Release (%) from PEG-ASP CNAs (total) ([1]; Dark, phosphate buffer 0 mM NaCl, pH 7.4, 37 °C): 51.9% | Release (%) in the primary phase ([1]; Dark, phosphate buffer 0 mM NaCl, pH 7.4): 45.2% | amount released from PEG-ASP CNAs after 18 hrs ([1]; after 18 hrs, dark): approximately 20% | potency when cells were washed after an 8 hr exposure time (A549 cells): remained potent | singlet oxygen generation ΦΔ [2]: 0.42 | loading efficiency in PEG-ASP CNAs [3]: 88% | weight % of Ru complex in loaded PEG-ASP CNAs [3]: 22 wt % | photo-stability: change of UV/Vis absorbance spectrum [4]: did not change | Phototoxicity Index, PI [5]: >6 | EC50 [5, 7]: 0.6 ± 1.1 µM | EC50 [5, 8]: 0.1 µM | EC50 (pUC19 plasmid DNA; read-out: DNA interaction EC50 (DNA precipitation), protected from light, 40 μg/mL pUC19, 10 mM PB pH 7.4): 31.3 to 62.5 µM | EC50 (pUC19 plasmid DNA; read-out: DNA interaction EC50 (single strand DNA breaks), after photoactivation (40 J/cm^2, λ>400 nm), 40 μg/mL pUC19): 15.6 to 31.3 µM | log P [6]: 1.80 ± 0.02

Cc1cccc(-c2cccc(C)n2)n1 [dmbpy, 6,6′-dimethyl-2,2′-bipyridine]
EC50 ([5]; Homo sapiens, A549, read-out: EC50 (ejected ligand cytotoxicity)): 80 µM

O.O.[Cl-].[Cl-].[Ru+2].c1ccc(-c2ccccn2)nc1.c1ccc(-c2ccccn2)nc1 [photoactivated 1, [Ru(bpy)2(H2O)2]Cl2]
Release (%) from PEG-ASP CNAs ([1]; Photoactivated, PBS (100 mM NaCl), pH 7.4, 37 °C): 77.7% | Release (%) from PEG-ASP CNAs ([1]; Photoactivated, phosphate buffer 0 mM NaCl, pH 7.4, 37 °C): 65.8%

N.N.[Cl][Pt][Cl] [cisplatin, reference compound]
Phototoxicity Index, PI [5]: 1 | EC50 [5, 7]: 2.5 ± 0.6 µM | EC50 [5, 8]: 2.5 ± 0.6 µM
